In brackets after ≈: the same amount, converted by molar mass.

The test system of assay [1] is Candida albicans. Nature of the assay: Minimum inhibitory concentration required to inhibit Candida albicans (in vitro). The class given is functional. Summed up:
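Broth dilution in defined medium (NH4Cl, K2HPO4, MgSO4, sodium citrate, PIPES, biotin, glucose; pH 7.1), strain P712 from frozen log-phase stocks. Inoculum 4500 CFU per 3 mL tube, final drug 50–0.01 μg/mL, or microtiter wells (0.05 mL) with 4-fold dilutions. 28 °C, 160 rpm, 20–24 h.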

Assay [2] relates to Candida albicans. Kind of assay: Ratio of I50 evaluated for inhibition of DHFR in humans to Candida albicans. In outline:
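Selectivity index is the human DHFR I50 divided by the C. albicans DHFR I50. The C. albicans enzyme (E. coli-expressed, 0.2 nM) was run in 0.1 M imidazole chloride, pH 6.4. Recombinant human enzyme (2 nM) was run in 50 mM Sorenson's phosphate, pH 7.0. Enzyme, NADPH and inhibitor were preincubated 2 min before substrate was added. I50 came from linear regression of % inhibition of steady-state velocity vs log concentration.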

Turning to `Nc1nc(N)c2c(Sc3ccc(Br)cc3)cccc2n1`, in the assay with Candida albicans [1], the lowest concentration to inhibit growth (MIC) was 0.25 µg/mL (≈ 0.72 µM). In addition, in the assay with Candida albicans [2], the Selectivity index amounted to 100.

With `COc1ccccc1Sc1cccc2nc(N)nc(N)c12`, 10 µg/mL (≈ 33.5 µM) was the least that counted as inhibitory with Candida albicans [1] (MIC). For the same compound, the Selectivity index in the assay with Candida albicans [2] worked out at 4.

For `Nc1nc(N)c2c(Sc3ccc(C(F)(F)F)cc3)cccc2n1`, in the assay with Candida albicans [1], inhibition of growth (MIC) required 25 µg/mL (≈ 74.3 µM). The Selectivity index in the assay with Candida albicans [2] turned out to be 5.

On to `CC(C)COc1ccc2nc(N)nc(N)c2c1Sc1ccc(C(C)(C)C)cc1`, for which 0.8 µg/mL (≈ 2.02 µM) was the least that counted as inhibitory against Candida albicans [1] (MIC). Further, the Selectivity index in the assay with Candida albicans [2] is 10.

With `CCOc1ccc2nc(N)nc(N)c2c1Sc1ccc(C(C)(C)C)cc1`, in the assay on Candida albicans [1], the MIC (usually the smallest concentration in the dilution series that meets the test's criterion for growth inhibition) came to 1 µg/mL (≈ 2.71 µM).

Compound `COc1ccc(Sc2cccc3nc(N)nc(N)c23)cc1OC` yielded an MIC with Candida albicans [1] above 50 µg/mL. For the same compound, the Selectivity index with Candida albicans [2] amounted to 79.

`Nc1nc(N)c2c(Sc3cccc(Cl)c3)cccc2n1` came in with an MIC in the assay on Candida albicans [1] of 0.5 µg/mL (≈ 1.65 µM). Besides, the Selectivity index with Candida albicans [2] amounted to 6.

On to `COc1cc(Cc2cnc(N)nc2N)cc(OC)c1OC` [TRIMETHOPRIM], for which the MIC in the assay on Candida albicans [1] is above 50 µg/mL.

Take `CCc1nc(N)nc(N)c1-c1ccc(Cl)cc1` [PYRIMETHAMINE]: the MIC against Candida albicans [1] is above 50 µg/mL.

`Nc1nc(N)c2c(Sc3ccc(N4CCOCC4)cc3)cccc2n1`: the MIC with Candida albicans [1] is above 50 µg/mL.

In turn, `N#Cc1ccc(Sc2cccc3nc(N)nc(N)c23)cc1` returned an MIC against Candida albicans [1] above 50 µg/mL. Besides, the Selectivity index in the assay on Candida albicans [2] was determined as 100.

`Nc1ccc(Sc2cccc3nc(N)nc(N)c23)cc1` displayed an MIC with Candida albicans [1] of 2.5 µg/mL (≈ 8.82 µM). Besides, the Selectivity index in the assay with Candida albicans [2] came to 5.

In the case of `Nc1nc(N)c2c(Sc3ccc(O)cc3)cccc2n1`, the MIC against Candida albicans [1] worked out at 10 µg/mL (≈ 35.2 µM). For the same compound, the Selectivity index in the assay on Candida albicans [2] amounted to 5.

In turn, `CC(C)(C)c1ccc(Sc2cccc3nc(N)nc(N)c23)cc1` displayed a minimal inhibitory concentration (MIC) in the assay on Candida albicans [1] of 0.1 µg/mL (≈ 0.308 µM).

Take `Cc1ccc(Sc2cccc3nc(N)nc(N)c23)cc1`: 0.25 µg/mL (≈ 0.885 µM) was the least that counted as inhibitory against Candida albicans [1] (MIC).

As for `COc1cc(Sc2cccc3nc(N)nc(N)c23)cc(OC)c1OC`, it took 5 µg/mL (≈ 13.9 µM) to inhibit growth against Candida albicans [1] (MIC).

For `COc1ccc(OC)c(Cc2cnc3nc(N)nc(N)c3c2C)c1` [PIRITREXIM], the MIC against Candida albicans [1] is above 10 µg/mL.

Take `COc1cccc(Sc2cccc3nc(N)nc(N)c23)c1`: the MIC in the assay on Candida albicans [1] came out at 0.25 µg/mL (≈ 0.838 µM).

As for `Nc1nc(N)c2c(Sc3ccc(F)cc3)cccc2n1`, the MIC in the assay with Candida albicans [1] was 0.25 µg/mL (≈ 0.873 µM). Also, the Selectivity index in the assay with Candida albicans [2] came to 40.

Consider `CC(C)c1ccc(Sc2cccc3nc(N)nc(N)c23)cc1`, for which the MIC in the assay on Candida albicans [1] worked out at 0.25 µg/mL (≈ 0.805 µM).

`COc1cc(NCc2ccc3nc(N)nc(N)c3c2C)cc(OC)c1OC` [TRIMETREXATE] showed an MIC in the assay on Candida albicans [1] above 50 µg/mL.

With `CCN(CC)c1ccc(Sc2cccc3nc(N)nc(N)c23)cc1`, the MIC in the assay on Candida albicans [1] turned out to be 2.5 µg/mL (≈ 7.36 µM).

For the compound `CCCCCCc1ccc(Sc2cccc3nc(N)nc(N)c23)cc1`, the lowest concentration to inhibit growth in the assay with Candida albicans [1] (MIC) was 50 µg/mL (≈ 142 µM).

The compound `Nc1nc(N)c2c(Sc3ccccc3Cl)cccc2n1` came in with an MIC against Candida albicans [1] of 1 µg/mL (≈ 3.3 µM). The Selectivity index in the assay with Candida albicans [2] was determined as 2.

`COc1ccc(Sc2cccc3nc(N)nc(N)c23)cc1` had a minimum inhibitory concentration (MIC) against Candida albicans [1] of 0.25 µg/mL (≈ 0.838 µM).

`Nc1nc(N)c2c(Sc3ccccc3)cccc2n1` displayed an MIC against Candida albicans [1] of 0.05 µg/mL (≈ 0.186 µM).

In the assay with Candida albicans [1], `Nc1nc(N)c2c(Sc3ccc(Cl)cc3)cccc2n1` displayed an MIC of 0.5 µg/mL (≈ 1.65 µM).

Consider `Nc1nc(N)c2c(Sc3ccc(C4CCCCC4)cc3)cccc2n1`, for which, in the assay on Candida albicans [1], the lowest concentration to inhibit growth (MIC) was 1 µg/mL (≈ 2.85 µM). The Selectivity index in the assay on Candida albicans [2] was above 200.

For the compound `CCC(C)(C)c1ccc(Sc2cccc3nc(N)nc(N)c23)cc1`, the MIC against Candida albicans [1] was determined as 10 µg/mL (≈ 29.5 µM). Moreover, the Selectivity index in the assay on Candida albicans [2] was 10.

The compound `Nc1nc(N)c2c(Sc3ccc([N+](=O)[O-])cc3)cccc2n1` registered an MIC against Candida albicans [1] of 50 µg/mL (≈ 160 µM). Moreover, the Selectivity index in the assay with Candida albicans [2] was 100.

The compound `CC(C)(C)c1ccc(Sc2c(N)ccc3nc(N)nc(N)c23)cc1` yielded an MIC against Candida albicans [1] of 5 µg/mL (≈ 14.7 µM).

Turning to `CC(C)(C)c1ccc(Sc2c(C#N)ccc3nc(N)nc(N)c23)cc1`, the MIC in the assay on Candida albicans [1] was above 5 µg/mL.

Source of the values: ChEMBL document CHEMBL1128547, “Selective inhibitors of Candida albicans dihydrofolate reductase: activity and selectivity of 5-(arylthio)-2,4-diaminoquinazolines” (J Med Chem, 1995).
